From PubChem
Compounds with a hit are over-represented: about 1.4% of the library has one in this group of screens.
ASAP1 GAP inh = inhibitors of human ASAP1 ArfGAP activity, primary screen, biochemical, fluorescence polarization; inhibition, % at 16.5 µM; ASAP1-stimulated ARF1 GTP hydrolysis, GDP FP detection; 360,000 compounds, 0.19% hits; Arf-GAP with SH3 domain, ANK repeat and PH domain-containing protein 1 (Homo sapiens), …; AID 624377, 2012; in the data active means inhibition above about 25%
Target sequence (Q9ULH1 325-724 limits assumed): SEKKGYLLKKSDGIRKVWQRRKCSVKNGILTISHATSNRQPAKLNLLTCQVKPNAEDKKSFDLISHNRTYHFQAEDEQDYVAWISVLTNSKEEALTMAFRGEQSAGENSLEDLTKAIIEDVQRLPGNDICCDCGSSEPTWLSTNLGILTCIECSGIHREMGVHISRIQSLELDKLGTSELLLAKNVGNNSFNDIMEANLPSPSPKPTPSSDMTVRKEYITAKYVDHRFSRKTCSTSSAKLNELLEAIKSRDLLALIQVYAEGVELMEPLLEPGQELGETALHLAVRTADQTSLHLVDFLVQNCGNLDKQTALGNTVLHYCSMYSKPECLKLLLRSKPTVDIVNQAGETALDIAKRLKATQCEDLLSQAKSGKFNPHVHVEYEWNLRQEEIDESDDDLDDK
ARFGAP1 inhibitor = inhibitors of rat ARFGAP1 GAP activity, primary screen, biochemical, fluorescence polarization, GDP tracer; Arfgap1-stimulated ARF1 GTP hydrolysis, GDP FP detection; inhibition, % at 16.5 µM; 360,000 compounds, 0.26% hits;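 active means inhibition above a per-plate limit, mean inhibition of low control wells plus 3 SD, cut at about 25% in these data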
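System: truncated rat Arfgap1 GAP domain / Medium: HEPES-based buffer, pH 7.5 / Also added: N-terminally truncated human ARF1-GTP substrate / Incubation: enzyme reaction 120 min at 25 °C after 20 min preincubation / Measured by: FP of antibody-bound GDP Alexa 633 tracer, ex 620/em 688 nm / Replicates: singlicate, each compound tested once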
bovine MsrA act = bovine MsrA enzyme activators, primary screen, biochemical, absorbance, HTS | purified bovine MsrA, absorbance read-out | Methionine sulfoxide reductase A (Bos taurus) | AID 602163, 2012 | activation, % at 10.6 µM | 360,000 compounds, 0.3% hits; in the data active means activation above about 7.5%
MsrA inhibitor = bovine MsrA enzyme inhibitors, primary screen, biochemical, absorbance, HTS. Methionine sulfoxide reductase A (Bos taurus). purified bovine MsrA, absorbance read-out. inhibition, % at 15.5 µM. 360,000 compounds, 0.75% hits
MsrA inh confirm = bovine MsrA inhibitors, retest, confirmation, biochemical, absorbance, HTS. purified bovine MsrA, absorbance read-out. inhibition, % at 15.5 µM. shares compounds with MsrA inhibitor. 2,300 compounds, 41% hits. AID 651822, 2012;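 further: coupled to thioredoxin reductase with NADPH and selenocystamine and DMSO as substrate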
Large screens that a line does not name were inactive (follow-up assays come after a bar, where shown). Unless noted, no stated cut-off is given here; in the data, active means inhibition above about 4.5%; inactive means the rest.

O=C(NCc1ccccc1)C1=C[C@H](c2ccc3c(c2)OCO3)C[C@H](OCc2ccc(CO)cc2)O1	none
COCCCNc1nc2nonc2nc1N1CCN2CCCC2C1 (configuration not stated)	MsrA inhibitor 4.8 | MsrA inh confirm inactive
COc1ccc(/C=N/NC2=NS(=O)(=O)c3ccccc32)cc1OC	MsrA inhibitor 4.8 | MsrA inh confirm inactive
O=c1oc2ccccc2cc1-c1cn2cccnc2n1	MsrA inhibitor 5.8 | MsrA inh confirm 5.0
Cc1ccc2c(CC(=O)N3CCOCC3)coc2c1	none
COC(=O)C(NC(=O)c1ccccc1)=C1C=C(C)OC(C)=C1	MsrA inhibitor 5.3 | MsrA inh confirm inactive
COc1ccccc1C(=O)N1CCC2CCN(C(=O)OC(C)(C)C)C2C1 (configuration not stated)	none (no result: bovine MsrA act)
COc1cccc(NC(=O)C2(C)CCN2C(=O)Cc2ccc(-c3ccccc3)cc2)c1 (configuration not stated)	none
O=C1c2cccc3cc([N+](=O)[O-])cc(c23)C(=O)N1/N=C/c1ccc(O)cc1O	MsrA inhibitor 4.7 | MsrA inh confirm inactive
C#CCOc1ccc(/C=N/NC(=O)c2cccnc2)cc1OCC	none
O=C(N/N=C/c1ccc([N+](=O)[O-])cc1)c1ccc(NS(=O)(=O)c2cccs2)cc1	MsrA inhibitor 5.4 | MsrA inh confirm 6.3
COc1cc(/C=C(\C(=O)O)c2ccc(S(=O)(=O)N3CCCC3)s2)ccc1OCCC(C)C	none
Cc1c(NC(=O)C(C)OC(=O)/C=C/c2ccccc2)c(=O)n(-c2ccccc2)n1C (configuration not stated)	none
Cc1c(Cl)cccc1NC(=O)CC1Oc2ccccc2NC1=O (configuration not stated)	none
O=C(Nc1ccc2nc(-c3ccco3)[nH]c2c1)c1ccco1	MsrA inhibitor 5.1 | MsrA inh confirm inactive
COC(=O)c1ccc(/C=N/NC(=O)c2ccccc2Cl)cc1	none
Cc1[nH]c2ccccc2c1C(=O)C(=O)NCCCn1ccnc1	MsrA inhibitor 4.9 | MsrA inh confirm inactive
CCc1nc2c(OCC3COc4ccccc4O3)cccn2c1N(C)C(=O)c1ccccc1F (configuration not stated)	none
CCCC[n+]1ccc(-c2nc3ccc([N+](=O)[O-])cc3[nH]2)cc1	MsrA inhibitor 4.8 | MsrA inh confirm inactive
CCN(CC)C(=O)c1ccc2nc(-c3ccccc3)c(-c3ccccc3)nc2c1	none
CCN(CC)c1ccc(/C=N/NS(=O)(=O)c2ccc(CNC(C)=O)cc2)cc1	MsrA inhibitor 6.2 | MsrA inh confirm inactive
Cc1ccc(S(=O)(=O)N2C3CCCCC3O[C@H]2CC(=O)c2cccc3ccccc23)cc1 (some centres not stated)	none (no result: bovine MsrA act)
COc1cc(/C=C/C(=O)Nc2ccc(S(=O)(=O)Nc3ncccn3)cc2)ccc1OCC#N	MsrA inhibitor 4.9 | MsrA inh confirm inactive
COCCn1c(SCC(=O)Nc2ccc3c(c2)OCCO3)nc2c(c1=O)SC(C)C2 (configuration not stated)	MsrA inhibitor 5.2 | MsrA inh confirm inactive
CCCCc1nc(SCC(=O)N2CCCC2)c2c(=O)n(C)c(=O)n(C)c2n1	MsrA inhibitor 7.5 | MsrA inh confirm 6.9
O=C(O)CCNC(=O)/C(=C/C=C/c1ccccc1)NC(=O)c1ccccc1	MsrA inhibitor 5.5 | MsrA inh confirm inactive
COc1ccc(OC)c(NC(=O)COC(=O)CCc2ccc(S(=O)(=O)N3CCOCC3)cc2)c1	none
O=C(N/N=C/c1ccsc1)c1ccccn1	none
COc1ccccc1C(=O)N/C(=C\c1cn(C)c2ccccc12)C(=O)NCCCN1CCOCC1	MsrA inhibitor 5.3 | MsrA inh confirm inactive
O=C(NC(=S)NCCCN1CCOCC1)c1cccc2ccccc12	MsrA inhibitor 9.4 | MsrA inh confirm inactive
CC(C)/C=N/Nc1nc2c(c(=O)n(C)c(=O)n2C)n1C	none
COc1cc(OC)c(C2SCCN2S(=O)(=O)c2ccc(F)cc2)cc1OC (configuration not stated)	none
CCOC(=O)/C(=C/C=C/c1ccccc1)NC(=O)c1ccccc1	MsrA inhibitor 5.6 | MsrA inh confirm inactive
Cc1ccc(F)c(N=Cc2c(O)c3ccccc3oc2=O)c1	none
COc1ccc(NC(=O)C2CCC(CNc3c(N4CCCCC4)c(=O)c3=O)CC2)cc1OC (configuration not stated)	none
COc1ccc(C(=O)COC(=O)C(CCSC)NC(=O)COc2ccccc2)cc1 (configuration not stated)	none
Cc1nn(-c2ccccc2)c(C)c1/C=N/NC(=O)c1cc(C(C)(C)C)[nH]n1	none
